Activity calls are given as the source filed them. No cut-off for these calls is given here.
Assays:
Assay type in all cases: cell-based
[1] = target: Toll-like receptor 2 (Mus musculus) (UniProt Q9QUN7); assay: Inhibition of MyD88 recruitment to TLR2 in C57BL/6 mouse BMDM cells assessed as inhibition of HKSA-induced IkappaBalpha phosphorylation up to 90 mins by Western blot analysis
Procedure, shortened: (§1)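 Bone marrow macrophages from C57BL/6 mice, grown in 70% growth medium (DMEM, 10% FBS) plus 30% L929-conditioned medium and given fresh medium 12-14 h before stimulation. Stimuli: IL-1 40 ng/ml, HKSA ~10^8 cfu/ml, pI:pC 50 μg/ml or CpG 10 μg/ml, ± compound at 10 μM (final) added from a 200x DMSO stock. IκBα and p38 profiled by immunoblot. Three independent experiments, quantitated and normalized.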

[2] = target: T1, Inhibitor of nuclear factor kappa-B kinase subunit beta (Mus musculus) (UniProt O88351); assay: Inhibition of IKKbeta in C57BL/6 mouse BMDM cells assessed as inhibition of TNFalpha-induced IkappaBalpha phosphorylation at 25 uM after 5 mins by Western blot analysis
T1 sequence (whole entry): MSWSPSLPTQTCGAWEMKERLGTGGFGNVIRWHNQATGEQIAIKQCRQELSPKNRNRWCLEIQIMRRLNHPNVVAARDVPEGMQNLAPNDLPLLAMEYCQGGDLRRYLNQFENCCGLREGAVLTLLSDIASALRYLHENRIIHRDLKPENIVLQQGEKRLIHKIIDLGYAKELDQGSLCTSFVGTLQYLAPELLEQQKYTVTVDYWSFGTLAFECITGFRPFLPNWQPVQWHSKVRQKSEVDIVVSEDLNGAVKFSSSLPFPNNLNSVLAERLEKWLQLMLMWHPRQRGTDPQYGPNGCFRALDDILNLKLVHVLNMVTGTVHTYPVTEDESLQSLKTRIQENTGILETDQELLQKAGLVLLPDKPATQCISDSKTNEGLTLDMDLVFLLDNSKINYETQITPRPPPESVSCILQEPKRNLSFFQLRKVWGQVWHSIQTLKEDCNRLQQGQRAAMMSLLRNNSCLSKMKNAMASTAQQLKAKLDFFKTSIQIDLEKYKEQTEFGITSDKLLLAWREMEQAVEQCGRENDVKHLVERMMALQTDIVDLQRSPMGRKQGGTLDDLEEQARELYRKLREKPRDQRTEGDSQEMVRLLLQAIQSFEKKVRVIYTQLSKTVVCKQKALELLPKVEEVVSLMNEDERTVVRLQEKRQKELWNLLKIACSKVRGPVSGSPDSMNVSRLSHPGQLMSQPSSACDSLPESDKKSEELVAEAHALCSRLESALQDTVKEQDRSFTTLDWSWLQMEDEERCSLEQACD
Procedure, shortened: (§2)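 C57BL/6 marrow-derived macrophages were cultured in 70% growth medium/30% L929-conditioned medium and refreshed 12-14 h before stimulation. Stimuli were TNF 40 ng/ml or LPS 100 ng/ml, ± compound at 25 μM from a 200x DMSO stock. Western blots tracked IKK, p38, IκBα and phospho-RelA. Results from three independent experiments were quantitated and normalized.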

[3] = target: T1, Inhibitor of nuclear factor kappa-B kinase subunit beta (Mus musculus); assay: Inhibition of IKKbeta in C57BL/6 mouse BMDM cells assessed as inhibition of TNFalpha-induced RelA phosphorylation at 25 uM after 5 mins by Western blot analysis; procedure, shortened: as §2
[4] = target: Toll-like receptor 2 (Mus musculus) (UniProt Q9QUN7); assay: Inhibition of MyD88 recruitment to TLR2 in C57BL/6 mouse BMDM cells assessed as inhibition of HKSA-induced IkappaBalpha degradation up to 90 mins by Western blot analysis; procedure, shortened: as §1
[5] = target: T1, Inhibitor of nuclear factor kappa-B kinase subunit beta (Mus musculus); assay: Inhibition of IKKbeta in C57BL/6 mouse BMDM cells assessed as inhibition of TNFalpha-induced phosphorylation at 25 uM after 5 mins by Western blot analysis; procedure, shortened: as §2
[6] = target: T1, Inhibitor of nuclear factor kappa-B kinase subunit beta (Mus musculus); assay: Inhibition of IKKbeta in C57BL/6 mouse BMDM cells assessed as inhibition of LPS-induced IkappaBalpha phosphorylation at 50 uM up to 90 mins by Western blot analysis
[7] = target: T2, Toll-like receptor 3 (Mus musculus) (UniProt Q99MB1); assay: Inhibition of TRIF recruitment to TLR3 in C57BL/6 mouse BMDM cells assessed as inhibition of pI:pC-induced IkappaBalpha degradation up to 90 mins by Western blot analysis; procedure, shortened: as §1
T2 sequence (whole entry): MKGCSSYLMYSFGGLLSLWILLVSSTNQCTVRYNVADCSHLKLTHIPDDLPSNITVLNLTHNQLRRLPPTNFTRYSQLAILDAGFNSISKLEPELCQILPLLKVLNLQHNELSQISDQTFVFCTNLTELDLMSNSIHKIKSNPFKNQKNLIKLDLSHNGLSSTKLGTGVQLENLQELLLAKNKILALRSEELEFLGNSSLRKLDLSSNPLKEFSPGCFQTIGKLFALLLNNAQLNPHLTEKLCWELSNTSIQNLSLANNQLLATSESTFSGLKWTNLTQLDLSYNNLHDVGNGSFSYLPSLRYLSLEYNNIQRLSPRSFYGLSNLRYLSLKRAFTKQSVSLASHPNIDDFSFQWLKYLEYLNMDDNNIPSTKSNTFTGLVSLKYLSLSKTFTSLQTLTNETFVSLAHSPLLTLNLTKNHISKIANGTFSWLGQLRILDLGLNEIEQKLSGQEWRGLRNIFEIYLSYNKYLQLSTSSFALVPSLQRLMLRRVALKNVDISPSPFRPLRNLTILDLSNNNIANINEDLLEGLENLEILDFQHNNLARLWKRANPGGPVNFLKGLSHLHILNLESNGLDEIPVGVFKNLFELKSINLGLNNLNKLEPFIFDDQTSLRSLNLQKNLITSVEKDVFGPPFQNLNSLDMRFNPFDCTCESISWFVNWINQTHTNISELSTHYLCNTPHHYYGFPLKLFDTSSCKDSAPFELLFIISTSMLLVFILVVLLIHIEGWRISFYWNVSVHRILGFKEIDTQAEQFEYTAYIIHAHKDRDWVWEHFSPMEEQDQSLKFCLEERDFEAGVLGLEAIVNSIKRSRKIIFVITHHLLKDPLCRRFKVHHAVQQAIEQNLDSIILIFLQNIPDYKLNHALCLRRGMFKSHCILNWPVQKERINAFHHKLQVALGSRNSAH

Chain of Toll-like receptor 2 (Mus musculus) (Q9QUN7 whole entry): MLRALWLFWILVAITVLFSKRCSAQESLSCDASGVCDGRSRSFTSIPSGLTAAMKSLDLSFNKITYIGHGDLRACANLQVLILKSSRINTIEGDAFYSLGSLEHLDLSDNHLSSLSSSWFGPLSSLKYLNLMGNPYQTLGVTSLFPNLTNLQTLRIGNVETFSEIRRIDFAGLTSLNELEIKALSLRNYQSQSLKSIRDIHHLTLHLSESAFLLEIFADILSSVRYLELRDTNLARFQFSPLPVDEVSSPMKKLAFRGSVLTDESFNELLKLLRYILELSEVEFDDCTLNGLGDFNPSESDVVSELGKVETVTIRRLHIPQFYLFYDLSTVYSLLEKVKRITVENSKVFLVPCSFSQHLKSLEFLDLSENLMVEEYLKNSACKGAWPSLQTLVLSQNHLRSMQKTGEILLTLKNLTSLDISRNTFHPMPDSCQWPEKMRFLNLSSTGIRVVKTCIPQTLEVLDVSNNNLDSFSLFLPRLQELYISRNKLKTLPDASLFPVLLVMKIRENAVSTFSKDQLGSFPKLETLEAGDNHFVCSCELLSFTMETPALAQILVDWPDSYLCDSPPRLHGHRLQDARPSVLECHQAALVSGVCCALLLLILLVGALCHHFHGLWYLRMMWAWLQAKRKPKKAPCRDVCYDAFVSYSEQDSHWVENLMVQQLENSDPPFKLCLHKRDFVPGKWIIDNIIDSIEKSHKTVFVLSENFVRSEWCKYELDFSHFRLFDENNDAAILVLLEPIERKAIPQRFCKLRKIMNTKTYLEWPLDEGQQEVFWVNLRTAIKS

## O=C(CCCCCN1C(=O)CCC1=O)Oc1ccc2cc(C(C(=O)NCc3ccccc3)N(C(=O)Cc3ccc4c(c3)OCO4)C3CC3)ccc2c1 (stereo unspecified)
[1]
  inhibition: Active
[2]
  inhibition: inactive
[3]
  inhibition: inactive
[4]
  inhibition: Active
[5]
  inhibition: inactive
[6]
  inhibition of IkappaBalpha phosphorylation (active/not active): inactive
[7]
  inhibition: Active

## O=C(CCCCCN1C(=O)C=CC1=O)Oc1ccc2cc(C(C(=O)NCc3ccccc3)N(C(=O)Cc3ccc4c(c3)OCO4)C3CC3)ccc2c1 (stereo unspecified)
[1]
  inhibition: Active
[2]
  inhibition: inactive
[3]
  inhibition: inactive
[4]
  inhibition: Active
[5]
  inhibition: inactive
[6]
  inhibition of IkappaBalpha phosphorylation (active/not active): Active
[7]
  inhibition: Active

## O=C(CCCCCCCC(=O)ON1C(=O)CCC1=O)Oc1ccc2cc(C(C(=O)NCc3ccccc3)N(C(=O)Cc3ccc4c(c3)OCO4)C3CC3)ccc2c1 (stereo unspecified)
[1]
  inhibition: Active
[2]
  inhibition: inactive
[3]
  inhibition: inactive
[4]
  inhibition: Active
[5]
  inhibition: inactive
[6]
  inhibition of IkappaBalpha phosphorylation (active/not active): Active
[7]
  inhibition: Active
